The source of these data is ChEMBL document CHEMBL4359890, “Design, synthesis of oleanolic acid-saccharide conjugates using click chemistry methodology and study of their anti-influenza activity” (Eur J Med Chem, 2019).

The test system of data set [1] is Influenza A virus. The data set can be described thus: Antiviral activity against Influenza A virus A/WSN/33 infected in MDCK cells assessed as reduction in virus-induced cytopathic effect at 100 uM after 40 hrs by Celltiter-Glo assay relative to control. The data set is classed as functional. The settings on record: A/WSN/33, MDCK. Put shortly: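 This was a single-concentration screen at 100 μM in MDCK cells infected with A/WSN/33 at MOI 0.1. CPE protection was read by CellTiter-Glo after 40 h of incubation. The inhibition rate was expressed relative to 1% DMSO (final) negative control, with oseltamivir phosphate as the positive control. Experiments were run in triplicate.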

The nature of data set [2]: Cytotoxicity against dog MDCK cells assessed as cell viability at 100 uM measured after 40 hrs by Celltiter-Glo assay relative to control. The format is cell-based, Canis lupus familiaris. The settings on record: read-out: Activity. Put shortly:
(§1)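 Uninfected MDCK cells were grown overnight in 96-well plates with 1% FBS. They were then exposed to increasing compound concentrations, or to a single 100 μM screen, for 40 h, and viability was read by CellTiter-Glo. CC50 is the concentration causing 50% death of uninfected cells.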
(In general: ATP-based viability assays read luminescence as a measure of living cells.)

Data set [3] is described as follows: Cytotoxicity against dog MDCK cells assessed as reduction in cell viability measured after 40 hrs by Celltiter-Glo assay. The data set is classed as cell-based, Canis lupus familiaris. Put shortly:
as §1

Data set [4] deals with Hemagglutinin (Influenza A virus) (UniProt B4URE7). The data set can be described thus: Inhibition of influenza A virus A/WSN/33 HA-mediated chicken erythrocytes hemagglutination pretreated with compound followed by erythrocytes addition measured after 30 mins. Put shortly: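 Compound was serially diluted 2-fold in saline and mixed with an equal volume of A/WSN/33 (H1N1) virus in V-bottom plates. Freshly prepared chicken red blood cells (1% v/v in saline) were then added. After 30 min at room temperature, erythrocyte aggregation was scored visually. Anti-HA antibody served as the positive control.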
Sequence of Hemagglutinin (Influenza A virus) (B4URE7 as listed by the source): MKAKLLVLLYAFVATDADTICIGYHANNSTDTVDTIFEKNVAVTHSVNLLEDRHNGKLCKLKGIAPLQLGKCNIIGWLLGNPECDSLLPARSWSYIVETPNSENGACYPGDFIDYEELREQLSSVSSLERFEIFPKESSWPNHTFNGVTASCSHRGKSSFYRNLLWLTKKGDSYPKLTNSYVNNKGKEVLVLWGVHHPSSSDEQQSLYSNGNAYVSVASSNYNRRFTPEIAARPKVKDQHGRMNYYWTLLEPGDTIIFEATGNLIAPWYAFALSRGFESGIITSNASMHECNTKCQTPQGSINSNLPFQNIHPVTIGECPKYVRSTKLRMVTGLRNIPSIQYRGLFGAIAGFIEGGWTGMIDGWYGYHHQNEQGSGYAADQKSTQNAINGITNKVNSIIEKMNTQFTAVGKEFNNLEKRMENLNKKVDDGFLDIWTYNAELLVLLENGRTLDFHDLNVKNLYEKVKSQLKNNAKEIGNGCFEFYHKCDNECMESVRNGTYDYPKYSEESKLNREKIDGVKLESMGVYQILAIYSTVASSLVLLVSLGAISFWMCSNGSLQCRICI

For data set [5], the system named is Influenza A virus. The data set can be described thus: Antiviral activity against Influenza A virus A/WSN/33 assessed as inhibition of virus-induced cytopathic effect after 40 hrs by Celltiter-Glo assay. The data set is classed as functional, organism-based. The conditions noted are these: A/WSN/33, 40 h. Summed up:
(§2)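 MDCK cells were seeded in 96-well plates, left overnight, then infected with influenza virus at MOI 0.1 and treated with the compound. After 40 h, viability was read by CellTiter-Glo luminescence. 1% DMSO (final) served as the negative control and oseltamivir phosphate as the positive control. IC50 is the concentration that inhibits virus-induced CPE by 50%, taken from dose-response curves in replicate independent experiments.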

Data set [6] is described as follows: Selectivity index, ratio of CC50 for MDCK cells to IC50 for influenza A virus A/WSN/33. The format is toxicity. The settings on record: dog, read-out: Ratio CC50/IC50. Summed up: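 SI was calculated as CC50 (uninfected MDCK, 40 h CellTiter-Glo) divided by IC50 (50% inhibition of A/WSN/33 replication in MDCK, MOI 0.1, 40 h CellTiter-Glo).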
Data set [7] has as its system Influenza A virus. The data set can be described thus: Antiviral activity against Influenza A virus A/Victoria/361/2011(H3N2) infected in MDCK cells assessed as inhibition of virus-induced cytopathic effect after 40 hrs by Celltiter-Glo assay. The data set is classed as functional, organism-based. Put shortly:
as §2
In general terms: Protection from cytopathic effect is a common read-out in antiviral testing.

Data set [8] has as its system Influenza B virus. The data set can be described thus: Antiviral activity against Influenza B virus B/Yamagata/16/88(BY) infected in MDCK cells assessed as inhibition of virus-induced cytopathic effect after 40 hrs by Celltiter-Glo assay. The format is functional, organism-based. Put shortly:
as §2

Data set [9] relates to Influenza B virus. The data set can be described thus: Antiviral activity against Influenza B virus B/Sichuan/531/2018(BV) infected in MDCK cells assessed as inhibition of virus-induced cytopathic effect after 40 hrs by Celltiter-Glo assay. The format is functional, organism-based. Summed up: as §2
Data set [10] deals with Influenza B virus. The data set can be described thus: Antiviral activity against Influenza B virus B/Massachusetts/2/2012(BV) infected in MDCK cells assessed as inhibition of virus-induced cytopathic effect after 40 hrs by Celltiter-Glo assay. The data set is classed as functional, organism-based. Put shortly:
as §2

The test system of data set [11] is Influenza B virus. The data set can be described thus: Potency index, ratio of OSV-p IC50 to compound IC50 for antiviral activity against Influenza B virus B/Yamagata/16/88(BY). The data set is classed as functional.
In data set [12] the test system is MDCK. The data set can be described thus: Cytotoxicity against dog MDCK cells assessed as reduction in cell viability at 100 uM measured after 40 hrs by Celltiter-Glo assay. The data set is classed as cell-based, Canis lupus familiaris. Summed up:
as §1

One may read the inhibition as the share of the control response that was lost under treatment. For orientation: CC50 means the concentration at which the toxic effect on the cells reaches its halfway point. What is called IC50 is the point on the concentration scale where inhibition reaches its midpoint.

The source made the active and inactive calls. The rule behind the calls is not given here.

`CC1(C)CC[C@]2(C(=O)NCc3cn([C@@H]4O[C@H](CO)[C@@H](O)[C@H](O)[C@H]4O)nn3)CC[C@]3(C)C(=CC[C@@H]4[C@@]5(C)CC[C@H](O)C(C)(C)[C@@H]5CC[C@]43C)[C@@H]2C1`: the inhibition at 100 µM in data set [1] was over 75%. Besides, the viability at 40 h, 100 µM in data set [2] is over 75%. Moreover, the CC50 at 40 h in data set [3] was over 100 µM. The inhibition result in data set [4] is “Active”. The IC50 in [5] is 5.47 µM; in [7], 10.4 µM; in [8] it was 5.54 µM; in data set [9] it was 26.1 µM; in [10], 11.5 µM. Besides, the selectivity ratio in [6] is over 18.3. For the same compound, the “Ratio IC50” value in data set [11] is listed as 4. Also, the Activity result in data set [12] is “Non-Toxic”.
